The nature of data set [1]: Drug level in normal rhesus monkey frontal cortex assessed as standard uptake value at 152.9 MBq, iv after 22.5 mins by microPET. Format: ADME, organism-based, Macaca mulatta. The conditions noted are these: in vivo, 0.375 h. The gist of the method: (§1)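 Single normal rhesus monkey; tracer given iv via the vena saphena, 1 day apart from the other tracer injections. Dynamic μPET ran 90 min (5×60 s, 5×120 s, 9×300 s, 3×600 s). Images were reconstructed by filtered back projection with a RAMP filter. Regional time-activity curves were expressed as SUV.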

Data set [2] in a line: Drug level in normal rhesus monkey frontal cortex assessed as standard uptake value at 152.9 MBq, iv after 65 mins by microPET. Format: ADME, organism-based, Macaca mulatta. The conditions noted are these: in vivo. The method, boiled down: as §1
The nature of data set [3]: Drug level in normal rhesus monkey white matter assessed as standard uptake value at 152.9 MBq, iv after 8 mins by microPET. Format: ADME, organism-based, Macaca mulatta. To be noted: in vivo.
The nature of data set [4]: Drug level in normal rhesus monkey thalamus assessed as standard uptake value at 152.9 MBq, iv after 0.5 mins by microPET. Format: ADME, organism-based, Macaca mulatta. To be noted: in vivo.
Data set [5] is described as follows: Drug level in normal rhesus monkey thalamus assessed as standard uptake value at 152.9 MBq, iv after 2.5 mins by microPET. The conditions noted are these: in vivo. Format: ADME, organism-based, Macaca mulatta.
A short description of data set [6]: Biodistribution in NMRI mouse urine at 3.7 MBq/mL, iv after 60 mins by gamma counting. Format: ADME, organism-based. The conditions noted are these: in vivo, 1 h. The method, boiled down:
(§2)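 Male NMRI mice (30-40 g) under isoflurane (1.5-2.5% in oxygen) got 0.1 mL of HPLC-purified tracer diluted with 0.9% NaCl to 3.7 MBq/mL (ethanol ≤10%) via tail vein. Mice were decapitated at 2 or 60 min p.i., and organs, blood and urine were weighed and γ-counted. Values are background-corrected %ID or %ID/g, with blood mass taken as 7% of body mass.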

The next data set concerns Kidney. The data set can be described thus: Biodistribution in NMRI mouse kidney at 3.7 MBq/mL, iv after 2 mins by gamma counting. Format: ADME, organism-based. To be noted: in vivo. The gist of the method: as §2
For data set [7], the system named is Liver. The data set can be described thus: Biodistribution in NMRI mouse liver at 3.7 MBq/mL, iv after 60 mins by gamma counting. Format: ADME, organism-based. To be noted: in vivo, 1 h. The method, boiled down:
as §2

The test system of data set [8] is Liver. Kind of data set: Biodistribution in NMRI mouse liver assessed per gram of tissue at 3.7 MBq/mL, iv after 2 mins by gamma counting. Format: ADME, organism-based. The conditions noted are these: in vivo.
The nature of data set [9]: Biodistribution in NMRI mouse spleen/pancreas at 3.7 MBq/mL, iv after 60 mins by gamma counting. Format: ADME, organism-based. The conditions noted are these: in vivo, 1 h. The method, boiled down:
as §2

The next data set concerns Lung. Kind of data set: Biodistribution in NMRI mouse lung assessed per gram of tissue at 3.7 MBq/mL, iv after 2 mins by gamma counting. To be noted: in vivo. Format: ADME, organism-based. The gist of the method: as §2
For data set [10], the system named is Heart. Kind of data set: Biodistribution in NMRI mouse heart at 3.7 MBq/mL, iv after 60 mins by gamma counting. To be noted: in vivo, 1 h. Format: ADME, organism-based. The gist of the method:
as §2

In data set [11] the test system is Heart. The data set can be described thus: Drug level in NMRI mouse heart assessed as standard uptake value at 3.7 MBq/mL, iv after 60 mins by gamma counting. Format: ADME, organism-based. The conditions noted are these: in vivo, 1 h. The gist of the method:
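Male NMRI mice (30-40 g) were anaesthetised with isoflurane. Each received 0.1 mL of HPLC-purified tracer, diluted in 0.9% NaCl to 3.7 MBq/mL (ethanol ≤10%), via a tail vein. Mice were decapitated at 2 or 60 min. Organs were dissected, weighed and γ-counted with background correction. SUV = (organ cpm/organ weight)/(total recovered counts/body weight). Blood mass was taken as 7% of body mass.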

Data set [12] has as its system Cerebellum. Kind of data set: Biodistribution in NMRI mouse cerebellum at 3.7 MBq/mL, iv after 2 mins by gamma counting. Format: ADME, organism-based. The conditions noted are these: in vivo. The method, boiled down:
as §2

Data set [13] deals with Cerebellum. The data set can be described thus: Biodistribution in NMRI mouse cerebellum assessed per gram of tissue at 3.7 MBq/mL, iv after 2 mins by gamma counting. Format: ADME, organism-based. The conditions noted are these: in vivo. The method, boiled down: as §2
The next data set relates to Blood. Kind of data set: Biodistribution in NMRI mouse blood assessed per gram of tissue at 3.7 MBq/mL, iv after 60 mins by gamma counting. Format: ADME, organism-based. To be noted: in vivo, 1 h. The method, boiled down:
as §2

Data set [14] can be described thus: Drug level in normal rhesus monkey thalamus assessed as standard uptake value at 152.9 MBq, iv after 57.5 mins by microPET. Format: ADME, organism-based, Macaca mulatta. To be noted: in vivo.
A short description of data set [15]: Drug level in normal rhesus monkey thalamus assessed as standard uptake value at 152.9 MBq, iv after 65 mins by microPET. Format: ADME, organism-based, Macaca mulatta. The conditions noted are these: in vivo.
The nature of data set [16]: Drug level in normal rhesus monkey thalamus assessed as standard uptake value at 152.9 MBq, iv after 85 mins by microPET. Format: ADME, organism-based, Macaca mulatta. To be noted: in vivo.
Data set [17] can be described thus: Drug level in normal rhesus monkey cerebellum assessed as standard uptake value at 109.4 MBq, iv after 0.625 mins by microPET. Format: ADME, organism-based, Macaca mulatta. The conditions noted are these: in vivo, 38 s.
A short description of data set [18]: Drug level in normal rhesus monkey cerebellum assessed as standard uptake value at 109.4 MBq, iv after 0.875 mins by microPET. Format: ADME, organism-based, Macaca mulatta. The conditions noted are these: in vivo, 52 s.
The nature of data set [19]: Drug level in normal rhesus monkey parietal cortex assessed as standard uptake value at 96.3 MBq, iv after 115 mins by microPET. Format: ADME, organism-based, Macaca mulatta. The conditions noted are these: in vivo.
Data set [20] is described as follows: Drug level in normal rhesus monkey thalamus assessed as standard uptake value at 96.3 MBq, iv after 14 mins by microPET. To be noted: in vivo. Format: ADME, organism-based, Macaca mulatta.
Data set [21] is described as follows: Drug level in normal rhesus monkey pons assessed as standard uptake value at 96.3 MBq, iv after 155 mins by microPET. Format: ADME, organism-based, Macaca mulatta. To be noted: in vivo.
The nature of data set [22]: Drug level in normal rhesus monkey parietal cortex assessed as standard uptake value at 96.3 MBq, iv after 2.5 mins by microPET. Format: ADME, organism-based, Macaca mulatta. To be noted: in vivo.
A short description of data set [23]: Drug level in normal rhesus monkey cerebellum assessed as standard uptake value at 96.3 MBq, iv after 47.5 mins by microPET. Format: ADME, organism-based, Macaca mulatta. To be noted: in vivo. The method, boiled down:
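One normal rhesus monkey, each tracer given iv via the vena saphena (81.2, 96.3 or 109.4 MBq), with 1 day between tracer injections. Dynamic brain μPET over 180 min used frames of 5 × 60 s, 5 × 120 s, 9 × 300 s and 12 × 600 s. Images were reconstructed by filtered back projection with a RAMP filter. Regional time-activity curves were expressed as SUV.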

Data set [24] is described as follows: Drug level in normal rhesus monkey frontal cortex assessed as standard uptake value at 96.3 MBq, iv after 14 mins by microPET. Format: ADME, organism-based, Macaca mulatta. The conditions noted are these: in vivo.
A short description of data set [25]: Drug level in normal rhesus monkey white matter assessed as standard uptake value at 96.3 MBq, iv after 37.5 mins by microPET. Format: ADME, organism-based, Macaca mulatta. The conditions noted are these: in vivo, 0.625 h.
A short description of data set [26]: Drug level in normal rhesus monkey pons assessed as standard uptake value at 81.2 MBq, iv after 6 mins by microPET. Format: ADME, organism-based, Macaca mulatta. The conditions noted are these: in vivo, 0.1 h.
Data set [27] is described as follows: Drug level in normal rhesus monkey pons assessed as standard uptake value at 81.2 MBq, iv after 32.5 mins by microPET. Format: ADME, organism-based, Macaca mulatta. The conditions noted are these: in vivo.
A short description of data set [28]: Drug level in normal rhesus monkey pons assessed as standard uptake value at 81.2 MBq, iv after 37.5 mins by microPET. Format: ADME, organism-based, Macaca mulatta. To be noted: in vivo, 0.625 h.
The nature of data set [29]: Drug level in normal rhesus monkey white matter assessed as standard uptake value at 81.2 MBq, iv after 8 mins by microPET. Format: ADME, organism-based, Macaca mulatta. To be noted: in vivo.
Data set [30] can be described thus: Drug level in normal rhesus monkey white matter assessed as standard uptake value at 81.2 MBq, iv after 47.5 mins by microPET. Format: ADME, organism-based, Macaca mulatta. The conditions noted are these: in vivo.
Data set [31] can be described thus: Drug level in normal rhesus monkey white matter assessed as standard uptake value at 81.2 MBq, iv after 175 mins by microPET. Format: ADME, organism-based, Macaca mulatta. The conditions noted are these: in vivo.
The nature of data set [32]: Drug level in normal rhesus monkey frontal cortex assessed as standard uptake value at 81.2 MBq, iv after 2.5 mins by microPET. The conditions noted are these: in vivo. Format: ADME, organism-based, Macaca mulatta.

For `[11CH3]Nc1ccc(-c2nc3ccc(O)cc3s2)cc1` [PITTSBURGH COMPOUND B], the SUV is listed as 1.373 in data set [1]; 0.653 in data set [2]; 1.421 in [3]; 0.038 in data set [4]; 1.195 in data set [5]; 0.7 with Heart [11]. Moreover, the SUV in [14] is recorded as 0.88; in [15], 0.85; in data set [16], 0.672. In addition, the Drug uptake in [6] is listed as 24.4%; with Kidney it was 10.3%; in the data set with Liver [7], 9.8%; in the data set with Liver [8], 7.9%; in data set [9], 0.1%; in the data set on Lung, 3.6%. The Drug uptake in the data set with Heart [10] came out at 0.3%; in the data set with Cerebellum [12] it was 0.17%; in the data set on Cerebellum [13], 1.6%; in the data set with Blood it was 1.1%.

For the compound `Nc1ccc2nc(-c3ccc([18F])cc3)sc2c1`, the Drug uptake is recorded as 4.9% in data set [6]; 8.3% in the data set on Kidney; 10.7% with Liver [7]; 20% in the data set on Liver [8]; 0.3% in data set [9]; 8.9% in the data set on Lung. The Drug uptake with Heart [10] was found to be 0.1%; in the data set on Cerebellum [12], 1.74%; with Cerebellum [13], 15.48%; in the data set on Blood it was 0.6%. The SUV in the data set with Heart [11] was 0.2; in [17], 2.19; in [18] it was 3.51.

As to `CN(C)c1ccc2nc(-c3ccc([18F])cc3)sc2c1`, the SUV in data set [19] was 1.3; in data set [20] it was 2.33; in data set [21], 1.87; in [22] it was 2; with Heart [11], 0.5; in data set [23], 1.23. The SUV in data set [24] was 2.19; in [25], 1.46. Besides, the Drug uptake in data set [6] was 7.6%; in the data set with Kidney, 8.5%; with Liver [7], 18.9%; with Liver [8] it was 18.9%; in data set [9] it was 0.3%; with Lung, 8%. Also, the Drug uptake in the data set on Heart [10] worked out at 0.2%; in the data set on Cerebellum [12], 0.77%; in the data set with Cerebellum [13], 9.23%; with Blood it was 0.9%.

As for `CNc1ccc2nc(-c3ccc([18F])cc3)sc2c1`, the SUV in data set [26] is 4.164; in [27] it was 5.714; in [28], 5.487; in the data set with Heart [11], 0.4; in data set [29], 3.412; in [30], 3.674. In addition, the SUV in data set [31] was 4.226; in data set [32] it was 4.284. In addition, the Drug uptake in [6] was determined as 13%; in the data set with Kidney, 8.2%; in the data set on Liver [7], 17.5%; in [9] it was 0.3%; in the data set on Lung, 7.3%; with Heart [10] it was 0.2%. In addition, the Drug uptake with Cerebellum [12] is on record as 1.19%; in the data set with Cerebellum [13], 11.76%; with Blood, 0.9%.

These data come from ChEMBL document CHEMBL1154674, “Synthesis and evaluation of three 18F-labeled aminophenylbenzothiazoles as amyloid imaging agents” (J Med Chem, 2009).
